# Experiments:
# [1] = target: Aldo-keto reductase family 1 member A1 (Rattus norvegicus, UniProt P51635); assay: Inhibition of Fischer-344 rat kidney ALR1 using D-glycuronate as substrate by spectrophotometry
# [2] = target: Aldo-keto reductase family 1 member A1 (Rattus norvegicus) (UniProt P51635); assay: Inhibition of Fischer-344 rat kidney ALR1 using D-glycuronate as substrate at 10' -5 M by spectrophotometry
# [3] = species: Rattus norvegicus; assay: Selectivity index, ratio of IC50 for Fischer-344 rat kidney ALR1 to IC50 for Fischer-344 rat lens ALR2; format: tissue-based; settings: Lens of camera-type eye
# How it was run: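 Selectivity index calculated from the IC50 values of two spectrophotometric NADPH-consumption assays (340 nm). Rat kidney ALR1 was measured at 37 °C and rat lens ALR2 at 30 °C. Each IC50 was derived by least-squares fitting of triplicate five-concentration log(dose)–response data.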
# [4] = target: Aldo-keto reductase family 1 member B1 (Rattus norvegicus, UniProt P07943); assay: Inhibition of Fischer-344 rat lens ALR2 by spectrophotometry
# Aldo-keto reductase family 1 member A1 (Rattus norvegicus), sequence (P51635 whole entry, looked up): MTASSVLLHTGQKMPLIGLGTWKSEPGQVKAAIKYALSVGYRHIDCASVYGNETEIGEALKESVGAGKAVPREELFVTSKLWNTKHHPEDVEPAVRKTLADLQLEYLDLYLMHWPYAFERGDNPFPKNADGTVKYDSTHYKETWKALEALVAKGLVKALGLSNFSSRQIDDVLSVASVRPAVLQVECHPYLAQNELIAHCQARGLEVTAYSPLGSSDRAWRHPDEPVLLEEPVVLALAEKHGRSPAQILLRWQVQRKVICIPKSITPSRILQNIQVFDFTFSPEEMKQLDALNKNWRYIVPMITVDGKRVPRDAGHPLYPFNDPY
# Aldo-keto reductase family 1 member A1, sequence (P51635 whole entry, looked up): as above
SMILES,IC50 [1] [µM],inhibition [2] [%],IC50 [4] [nM],Ratio IC50 [3]
O=C(c1cccn1-c1cc(F)c(O)c(F)c1)C(F)(F)F,18.9,26.5,930,20.3
O=C(c1ccc(-c2ccccc2)cc1)c1ccn(-c2cc(F)c(O)c(F)c2)c1,5.63,72.8,2300,1.87
O=C(c1ccc(Br)cc1F)c1cccn1-c1cc(F)c(O)c(F)c1,0.19,96.8,190,1
O=C(c1ccc(-c2ccccc2)cc1)c1cccn1-c1cc(F)c(O)c(F)c1,121,5.85,510,238
O=C(c1ccn(-c2cc(F)c(O)c(F)c2)c1)c1ccc(Br)cc1F,4.31,,400,

# Continued, in another order:
IC50 [1] [µM],inhibition [2] [%],IC50 [4] [nM],SMILES,Ratio IC50 [3]
16.2,30.9,520,O=C(c1ccc(OC(F)(F)F)cc1)c1cccn1-c1cc(F)c(O)c(F)c1,31.1
13.1,38,750,O=C(c1ccc(OC(F)(F)F)cc1)c1ccn(-c2cc(F)c(O)c(F)c2)c1,17.5

# Source: ChEMBL document CHEMBL2311444, “Synthesis of derivatives of the keto-pyrrolyl-difluorophenol scaffold: some structural aspects for aldose reductase inhibitory activity and selectivity” (Bioorg Med Chem, 2013)
